The values below come from ChEMBL document CHEMBL1156886, “Exploring epidermal growth factor receptor (EGFR) inhibitor features: the role of fused dioxygenated rings on the quinazoline scaffold” (J Med Chem, 2010).

Each structure is given as a SMILES string. Calls of active or inactive are those of the source. The calls are words filed in the database; no cut-off is given here. Bounds are passed on as bounds.

What all share (type): functional, cell-based
Experiment [1] relates to A-431. Put plainly: Cytotoxicity against human A431 cells after 72 hrs by MTT assay. The conditions noted are these: A-431, 72 h. In short, it runs like this: (§1)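 MTT proliferation assay after 72 h continuous compound exposure in A431 (EGFR-overexpressing) and NIH3T3 (not expressing EGFR) cells. Highest concentration tested 10 μM, limited by precipitation in culture medium. IC50 not derived when inhibition stayed below 50% at 10 μM. Values are mean ± SD of at least three independent experiments.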

The next experiment concerns NIH3T3. Put plainly: Cytotoxicity against mouse NIH/3T3 cells after 72 hrs by MTT assay. The conditions noted are these: NIH3T3, 72 h. In short, it runs like this:
as §1

The subject of experiment [2] is A-431. The experiment is described as follows: Antiproliferative activity against human A431 cells assessed as cell growth at 10 uM pretreated for 24 hrs measured after 68 hrs of drug removel by MTT assay.
The subject of experiment [3] is A-431. Put plainly: Antiproliferative activity against exogenous EGF-induced human A431 cell growth at 0.1 uM pretreated for 24 hrs measured after 72 hrs of drug removel by MTT assay.

One may read the IC50 as the concentration that gives 50% inhibition. Low readings indicate inhibition by little substance, high ones a need for much substance. As to `Cc1cccc(Nc2ncnc3cc4c(cc23)OCCO4)c1`, the figures for the IC50 in the experiment on A-431 [1] and with NIH3T3 were 0.67 µM and 5.8 µM, respectively. Moreover, in the experiment with A-431 [2], the result was Active.

The molecule `Fc1cc(Br)ccc1Nc1ncnc2cc3c(cc12)OCCCO3` displayed a concentration for half-maximal inhibition (IC50) with A-431 [1] greater than 10 µM.

With `Fc1cc(Br)ccc1Nc1ncnc2cc3c(cc12)OCCO3`, the IC50 in the experiment on A-431 [1] amounted to 6.28 µM; with NIH3T3, 5.4 µM. Moreover, the outcome in the experiment on A-431 [2] was Active.

Regarding `Fc1ccc(Nc2ncnc3cc4c(cc23)OCCO4)cc1Cl`, the IC50 with A-431 [1] is greater than 10 µM.

With `Cc1cccc(Nc2ncnc3cc4c(cc23)OCCCO4)c1`, the IC50 is 6.29 µM in the experiment on A-431 [1] and greater than 10 µM with NIH3T3. For the same molecule, the result in the experiment with A-431 [2] was Active.

Consider `Fc1cc(Br)ccc1Nc1ncnc2cc3c(cc12)OCO3`, for which, in the experiment with A-431 [1], the IC50 was greater than 10 µM.

`Fc1ccc(Nc2ncnc3cc4c(cc23)OCO4)cc1Cl` returned an IC50 in the experiment with A-431 [1] greater than 10 µM.

Turning to `FC(F)(F)c1cccc(Nc2ncnc3cc4c(cc23)OCO4)c1`, the IC50 in the experiment on A-431 [1] is 8.46 µM; with NIH3T3 it was greater than 10 µM. Also, the outcome in the experiment with A-431 [2] was Active.

On to `Cc1cccc(Nc2ncnc3cc4c(cc23)OCO4)c1`, for which the IC50 with A-431 [1] was 6.69 µM; in the experiment with NIH3T3 it was greater than 10 µM. The result in the experiment on A-431 [2] was Active.

For the molecule `FC(F)(F)c1cccc(Nc2ncnc3cc4c(cc23)OCCO4)c1`, the IC50 came to 0.77 µM with A-431 [1] and 7.1 µM in the experiment with NIH3T3. Further, the outcome in the experiment on A-431 [2] was Active.

As for `Brc1cccc(Nc2ncnc3cc4c(cc23)OCCCO4)c1`, the IC50 with A-431 [1] is 8.17 µM; with NIH3T3 it was greater than 10 µM. For the same molecule, the result in the experiment on A-431 [2] was Active.

Turning to `Brc1cccc(Nc2ncnc3cc4c(cc23)OCCO4)c1`, the IC50 with A-431 [1] was 0.75 µM; in the experiment on NIH3T3, greater than 10 µM. Moreover, in the experiment with A-431 [2], the outcome was Active.

On to `FC(F)(F)c1cccc(Nc2ncnc3cc4c(cc23)OCCCO4)c1`, for which the IC50 was 4.73 µM in the experiment with A-431 [1] and greater than 10 µM with NIH3T3. Besides, the result in the experiment on A-431 [2] was Active.

As to `Fc1ccc(Nc2ncnc3cc4c(cc23)OCCCO4)cc1Cl`, the figures for the IC50 with A-431 [1] and with NIH3T3 were 7.13 µM and greater than 10 µM, respectively. The result in the experiment on A-431 [2] was Active.

As for `Brc1cccc(Nc2ncnc3cc4c(cc23)OCO4)c1`, the results for the concentration for half-maximal inhibition (IC50) in the experiment with A-431 [1] and in the experiment with NIH3T3 were 7.16 µM and greater than 10 µM, respectively. Besides, the result with A-431 [2] was Active.

As to `COc1cc2ncnc(Nc3cccc(Br)c3)c2cc1OC`, the IC50 in the experiment on NIH3T3 was greater than 10 µM. Also, the result in the experiment with A-431 [3] was inactive. Further, the result in the experiment with A-431 [2] was Active.
